These results are taken from PMC3171643 (ACS combinatorial science, 2011).

Assay [1] deals with GST-Cn (catalytic domain of human Cn) (Homo sapiens, UniProt Q08209). Format: binding. To be noted: Cn 5 μM, TMR-labeled peptide 100 nM. The procedure, abridged:
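Human Cn catalytic domain as a GST fusion, expressed in E. coli BL21 and glutathione-Sepharose purified. Single-bead-released TAMRA-labeled cyclic peptide (100 nM) was incubated with 5 μM GST-Cn for 2 h at room temperature in 20 mM HEPES pH 7.4, 150 mM NaCl, 2 mM magnesium acetate, 0.1% BSA. Anisotropy was read at ex 545/em 585 nm and expressed as % increase over the peptide without Cn.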

For assay [2], the target named is Cn. Particulars: cited from earlier work.
Assay [3] concerns the target Calcineurin (Homo sapiens) (UniProt Q08209). To be noted: cited from earlier work.

As for `CN(C)c1ccc2c(-c3ccccc3C(=O)[O-])c3ccc(N(C)C)cc3[o+]c2c1` [free TMR, tetramethylrhodamine], the “percentage of FA increase (relative to the control without Cn)” value in assay [1] is “less than 20%”.
Take MAPGHPVIVITGPHEE: the Kd in assay [2] (VIVIT peptide binding to Cn) is 0.5 µM. The “fold higher affinity for Cn than the native sequence” value in assay [2] is on record as 50 fold.
Take VIVIT peptide: in assay [3], the Kd was 0.5 µM.

A word on the Kd: it is the equilibrium constant for the complex coming apart.
